Source: ChEMBL document CHEMBL4680154, “The optimization of xanthine derivatives leading to HBK001 hydrochloride as a potent dual ligand targeting DPP-IV and GPR119” (Eur J Med Chem, 2020)
Converted amounts (≈) assume the structure as drawn.

System: not listed separately
Assay: Metabolic stability in ICR/CD-1 mouse hepatocytes assessed as parent compound remaining incubated for 30 mins by LC-MS/MS analysis
Assay type: ADME, cell-based, Hepatocyte
Conditions: read-out: Stabilty
In short: (§1)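 Hepatocytes from male ICR/CD-1 mice, male Sprague-Dawley rats, or mixed human donors. Parent compound measured after 30 min incubation and normalised to the time-zero concentration.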

Structure (SMILES)	remaining at 0.5 h [%]
CC#CCn1c(N2CCC[C@@H](N)C2)nc2c1c(=O)n(CCCN1CCN(c3nc(-c4ccccc4)cs3)CC1)c(=O)n2C	68.3

System: not listed separately
Assay: Metabolic stability in human hepatocytes assessed as parent compound remaining incubated for 30 mins by LC-MS/MS analysis
Assay type: ADME, cell-based, Hepatocyte
Conditions: read-out: Stabilty
In short: as §1

Structure (SMILES)	remaining at 0.5 h [%]
CC#CCn1c(N2CCC[C@@H](N)C2)nc2c1c(=O)n(CCCN1CCN(c3nc(-c4ccccc4)cs3)CC1)c(=O)n2C	91.5

Target: T1, Glucose-dependent insulinotropic receptor (Homo sapiens) (UniProt Q8TDV5)
T1 sequence (whole entry): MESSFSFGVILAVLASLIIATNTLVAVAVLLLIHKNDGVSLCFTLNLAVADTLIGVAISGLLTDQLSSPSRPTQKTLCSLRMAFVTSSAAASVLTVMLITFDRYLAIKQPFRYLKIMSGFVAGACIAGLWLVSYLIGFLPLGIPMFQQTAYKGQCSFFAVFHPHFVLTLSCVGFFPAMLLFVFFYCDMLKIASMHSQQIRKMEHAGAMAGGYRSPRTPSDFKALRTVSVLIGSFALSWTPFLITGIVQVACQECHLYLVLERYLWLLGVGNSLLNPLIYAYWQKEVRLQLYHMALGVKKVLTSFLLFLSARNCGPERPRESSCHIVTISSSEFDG
Assay: Agonist activity at CREB-LBD and Gal4-DBD fused recombinant human GPR119 expressed in HEK293 cells at 1 uM by firefly luciferase assay relative to AR231453
Assay type: functional, cell-based
Conditions: filed as agonist
In short: (§2)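 HEK293 cells transiently transfected with human GPR119, a Gal4-DBD/CREB-LBD fusion and a Gal4 UAS-driven luciferase reporter, then treated with compound (DMSO vehicle). Firefly luciferase luminescence read. Activation fold = compound/vehicle, expressed as percent of the AR231453 activation fold. EC50 obtained by curve fitting.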

Structure (SMILES)	Activity [%]
CC#CCn1c(N2CCC[C@@H](N)C2)nc2c1c(=O)n(CCCN1CCN(c3nc(-c4ccccc4)cs3)CC1)c(=O)n2C	56

System: not listed separately
Assay: Metabolic stability in Sprague-Dawley rat hepatocytes assessed as parent compound remaining incubated for 30 mins by LC-MS/MS analysis
Assay type: ADME, cell-based, Hepatocyte
Conditions: read-out: Stabilty
In short: as §1

Structure (SMILES)	remaining at 0.5 h [%]
CC#CCn1c(N2CCC[C@@H](N)C2)nc2c1c(=O)n(CCCN1CCN(c3nc(-c4ccccc4)cs3)CC1)c(=O)n2C	39.6

Target: T2, Glucose-dependent insulinotropic receptor (Homo sapiens, UniProt Q8TDV5)
T2 sequence (Q8TDV5 whole entry): T1 sequence (whole entry)
Assay: Agonist activity at CREB-LBD and Gal4-DBD fused recombinant human GPR119 expressed in HEK293 cells by firefly luciferase assay
Assay type: functional, cell-based
Conditions: not given
In short: as §2

Structure (SMILES)	EC50 [nM]
CC#CCn1c(N2CCC[C@@H](N)C2)nc2c1c(=O)n(CCCN1CCN(c3nc(-c4ccccc4)cs3)CC1)c(=O)n2C	650

Target: DPP8/9 (Homo sapiens, UniProt Q6V1X1+Q86TI2)
Assay: Inhibition of recombinant human DPP8/9 expressed in Rosetta cells at 10 uM using Gly-Pro-p-nitroanilide as substrate incubated for 1 hr relative to control
Conditions: probe Gly-Pro-p-nitroanilide

Structure (SMILES)	inhibition at 1 h, 10 µM [%]
CC#CCn1c(N2CCC[C@@H](N)C2)nc2c1c(=O)n(CCCN1CCN(c3nc(-c4ccccc4)cs3)CC1)c(=O)n2C	0

System: Vero
Assay: Cytotoxicity against African green monkey Vero cells incubated for 48 hrs by MTT assay
Conditions: Chlorocebus sabaeus

Structure (SMILES)	IC50 [µg/mL]
CC#CCn1c(N2CCC[C@@H](N)C2)nc2c1c(=O)n(CCCN1CCN(c3nc(-c4ccccc4)cs3)CC1)c(=O)n2C	4.3 (≈ 7.15 µM)
